Hits are enriched below; roughly 2.2% of the tested compounds scored in any of these assays.
Rin1 Abl inh: blocks binding of human Rin1 to Abl. 360,000 compounds, 0.4% hits. P00519+Q13671. TR-FRET Rin1/Abl binding, biochemical. inhibition, % at 7.35 µM. AID 588664; in the data active = inhibition above about 5%, passing the limit was not always enough
UBC13 inh: human UBC13 polyubiquitination inhibition; P61088; UBC13 polyubiquitin chain formation, TR-FRET; inhibition, % at 20 µM; 330,000 compounds, 0.47% hits; in the data active = inhibition above about 45%, passing the limit was not always enough
Target sequence (P61088 whole entry, looked up): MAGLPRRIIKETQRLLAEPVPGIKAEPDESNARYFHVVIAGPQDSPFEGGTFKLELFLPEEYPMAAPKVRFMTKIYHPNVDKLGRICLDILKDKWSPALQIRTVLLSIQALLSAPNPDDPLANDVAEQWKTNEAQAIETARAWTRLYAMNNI
UBC9 SUMO inh: inhibitors of human SUMOylation (UBC9); P63279; HTRF SUMOylation assay, SAE1/SAE2 + UBC9, in vitro; inhibition, % at 35 µM; 290,000 compounds, 0.36% hits; AID 2006; in the data active = inhibition above about 50%, passing the limit was not always enough
Target sequence (P63279 whole entry, looked up): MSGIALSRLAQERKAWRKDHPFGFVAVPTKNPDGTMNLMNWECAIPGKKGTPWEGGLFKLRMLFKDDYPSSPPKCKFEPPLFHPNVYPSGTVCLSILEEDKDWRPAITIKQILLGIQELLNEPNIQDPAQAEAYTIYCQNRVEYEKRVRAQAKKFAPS
Apaf-1 inh: human Apaf-1 inhibition. reconstituted apoptosome caspase-3 activity, DEVD-Rh110 fluorescence. inhibition, % at 20 µM. 330,000 compounds, 0.71% hits. AID 489030; active = inhibition of at least 40% at 20 µM
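Assay system – apoptosome proteins · Medium – Hepes buffer, pH 7.5 · Also added – cytochrome c with DEVD-Rh110 · Timing – 30 min compound preincubation, 50 min activation, room temperature · Detection – Rh110 fluorescence, excitation 480 nm, emission 540 nm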
PAD4 inh: blocks human protein arginine deiminase 4 | AID 485272 | inhibition, % at 6.36 µM | Q9UM07 | 330,000 compounds, 0.41% hits | recombinant PAD4, RCA probe fluorescence polarization;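 active = percent inhibition above a cutoff equal to the mean of all tested compounds plus 3 SD, cut at about 15% in these data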
GSTO1 counter: GSTO1 inhibition, counter-screen for RBBP9 inhibitors; recombinant GSTO1, activity-based probe fluorescence polarization; inhibition, % at 5.96 µM; 300,000 compounds, 1.1% hits; AID 1974;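 active = inhibition above the campaign mean inhibition plus 3 SD, cut at about 35% in these data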
Target sequence (P78417 whole entry, looked up): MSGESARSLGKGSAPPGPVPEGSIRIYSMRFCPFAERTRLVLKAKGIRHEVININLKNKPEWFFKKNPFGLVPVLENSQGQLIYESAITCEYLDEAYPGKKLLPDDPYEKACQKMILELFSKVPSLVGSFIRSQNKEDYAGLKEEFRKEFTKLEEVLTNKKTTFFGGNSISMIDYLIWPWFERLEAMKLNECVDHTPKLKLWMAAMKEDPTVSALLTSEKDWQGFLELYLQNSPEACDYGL
Apaf-1 inh conf2: Apaf-1 inhibition, single-dose confirmed | shares compounds with Apaf-1 inh | reconstituted apoptosome, caspase-3 DEVD-Rh110 fluorescence | inhibition, % at 20 µM | 1,800 compounds, 25% hits | AID 504614;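 active = mean inhibition of at least 40% at 20 µM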
Rh110 interf inh: counter-screen for Apaf-1 inhibitors: fluorescence interference; shares compounds with Apaf-1 inh; Rh110 fluorescence interference, quenched caspase reaction; activation (fluorescence interference), % at 20 µM; 1,800 tested, under 10 active;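 active = signal rise of 40% or more at 20 µM, treated as a fluorescence artifact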
Apaf1 inh interf: counter-screen for Apaf-1 inhibitors: fluorescence interference, dose response | shares compounds with Apaf-1 inh | fluorescence interference counterscreen, Apaf-1 assay format | IC50, µM | 460 tested, under 10 active | AID 588538; call rule not given here
Numbers stand for hits; . = inactive; ? = inconclusive; / = not tested or not shown.

SMILES | Rin1 Abl inh | UBC13 inh | UBC9 SUMO inh | Apaf-1 inh | PAD4 inh | GSTO1 counter | Apaf-1 inh conf2 | Rh110 interf inh | others
O=[N+]([O-])c1ccc(C=Nc2cccc3ccccc23)s1 | . | . | . | 68 | . | . | . | .
C[C@H](CO)N1C[C@H](C)[C@@H](CN(C)C(=O)Nc2cc(F)ccc2F)Oc2ncc(-c3cccc(F)c3)cc2C1=O | . | / | / | / | / | / | / | /
CC(NCc1ccc(OCc2ccc(Cl)cc2)cc1)C(O)c1ccccc1 (configuration not stated) | . | . | . | 41 | . | . | . | .
C[C@H](CO)N1C[C@H](C)[C@H](CN(C)C(=O)Nc2ccc3c(c2)OCCO3)OCc2cnnn2CCCC1=O | . | / | / | / | / | / | / | /
COC(=O)C1(CC2CC(c3cccc(Br)c3)=NO2)CCN(C(=O)OC(C)(C)C)CC1 (configuration not stated) | . | . | . | . | . | . | / | /
CC(C)N(Cc1cc2ccccc2[nH]c1=O)C(=O)C1CCCCC1 | . | . | . | 57 | . | . | 65 | . | Apaf1 inh interf=.
O=C(COC(=O)c1ccccc1)NCC1CCCO1 (configuration not stated) | . | . | . | 56 | . | . | . | .
Cc1ccc(S(=O)(=O)N(C)C)cc1NC(=O)CN1C(=O)NC2(CCc3ccccc32)C1=O (configuration not stated) | . | / | / | / | / | / | / | /
CC1(C(=O)NS(=O)(=O)c2ccc(C#N)cc2)CCN1C(=O)Cc1cccc2ccccc12 (configuration not stated) | . | / | / | / | / | / | / | /
O=C(CN1C(=O)NC2(CCCC2)C1=O)Nc1ccc(F)c([N+](=O)[O-])c1 | . | . | . | . | . | . | / | /
C(=N\n1cnnc1)/c1ccc2c(c1)OCO2 | . | . | . | . | . | . | / | /
COc1ccc(OCc2cc(C(=O)NC3CCOCC3)no2)c2ccccc12 | . | . | . | 41 | . | . | . | .
O=C(Nc1ccc2nsnc2c1)N1CCCCC1 | . | . | . | 73 | . | . | . | .
Cc1cccc(NC(=S)Nc2cccc3ccccc23)c1 | . | . | . | 93 | . | . | . | .
CC(=O)NNC(=S)Nc1cc(S(=O)(=O)N(C)C)ccc1C | . | . | . | . | . | . | / | /
CCc1cc2c(SCC(=O)N3CC(=O)Nc4ccccc43)ncnc2s1 | . | . | . | 55 | . | . | . | .
O=C(Nc1ccc(-c2cccc(F)c2)cc1)C1CCCN(Cc2ccccn2)C1 (configuration not stated) | . | . | . | 40 | . | . | . | .
COc1ccccc1NC(=S)Nc1cccc2cnccc12 | . | . | 51 | 97 | . | . | . | .
c1ccc2c(c1)nc(-c1ccncc1)n2CCNc1nc(CN2CCCCC2)cs1 | . | . | . | . | . | . | / | /
COc1ccc(NS(=O)(=O)c2cccc(C(=O)NC3CCN(Cc4ccccc4)CC3)c2)cc1 | . | . | . | . | . | . | / | /
CCOc1ccc(NC(=S)Nc2cccc3cnccc23)cc1 | . | . | 89 | 96 | . | . | . | .
FC(F)(F)c1ccc(CN2C[C@@H]3C(c4ccc(Cl)nc4)C4(c5cccnc5)CC3(C4)[C@H]2c2ccccc2)cc1 (some centres not stated) | / | . | . | 42 | . | . | . | .
Cn1nnnc1NN=Cc1ccccc1 | . | / | / | / | / | / | / | /
CCc1ccc2c(c1)C(=O)C(=O)N2CCS(=O)(=O)c1ccccc1 | . | . | . | . | . | . | / | /
CCCCCCN1C[C@@H](n2cc(COC(=O)c3ccccc3)nn2)[C@H](O)C[C@@H]1c1ccc(OC)cc1 | . | / | / | / | / | / | / | /
SMILES | Rin1 Abl inh | UBC13 inh | UBC9 SUMO inh | Apaf-1 inh | PAD4 inh | GSTO1 counter | Apaf-1 inh conf2 | Rh110 interf inh | others
C[C@@H]1CN([C@@H](C)CO)S(=O)(=O)c2ccc(Br)cc2O[C@H]1CN(C)C(=O)Cc1cccnc1 | . | / | / | / | / | / | / | /
CCCOC(=O)c1ccc(NC(=O)CCOc2ccccc2)cc1 | . | . | . | . | . | . | / | /
Cc1cccc(S(=O)(=O)C(C#N)c2nc3ccccc3nc2N2CCCC2)c1 (configuration not stated) | . | . | . | 55 | . | . | . | .
O=C(NNc1cc(N2CCOCC2)nc(N2CCOCC2)n1)c1ccc([N+](=O)[O-])cc1 | . | . | / | 97 | / | / | 60 | . | Apaf1 inh interf=.
CN(CC(=O)NCc1ccccc1)CC(=O)Nc1ccc(Cl)c(C(F)(F)F)c1 | . | . | / | 53 | . | / | . | .
Cc1cc(C)c(S(=O)(=O)/N=C2/C=C(SCC(=O)O)C(=O)c3ccccc32)cc1C | . | . | . | 72.4 | / | / | 55.1 | . | Apaf1 inh interf=.
Cc1nnc(N=c2ssnc2Cl)o1 | . | . | / | 50 | . | / | 57 | . | Apaf1 inh interf=.
COc1cc(C(O)c2nc(-c3ccc(F)c(Cl)c3)cs2)ccc1F (configuration not stated) | . | / | / | / | / | / | / | /
CCCCCc1ccc(OCCC[n+]2ccccc2)c(CCCCC)c1 | . | . | . | 66 | . | . | 40 | . | Apaf1 inh interf=.
COc1cc(OC)c2c(-c3cccc(-c4ccc(CO)cc4)c3)cc(=O)oc2c1 | . | / | / | 42 | . | / | . | .
O=C(Nc1ccc2nc(-c3ccco3)c(-c3ccco3)nc2c1)NC1CC1 | . | ? | ? | 47 | / | / | . | .
COc1ccc(C(=O)N(Cc2ccccc2)c2cccc(C)c2)cc1S(=O)(=O)N1CCOCC1 | . | . | / | 45 | . | . | . | .
CC(C)Nc1nc(Nc2ccc(Cl)cc2F)c2sccc2n1 | . | / | / | / | / | / | / | /
COc1ccc(S(=O)(=O)N2CCC(C(=O)Nc3ccccc3N3CCCCC3)CC2)cc1OC | . | . | . | . | . | . | / | /
CCCCCCC(=O)Nc1nc(C)c(-c2csc(Nc3cc(OC)ccc3OC)n2)s1 | . | . | . | 49 | . | . | . | .
CCOC(=O)c1c(CSC(=N)N)n(-c2ccc(Br)cc2)c2cc(Br)c(OC(C)=O)cc12 | . | / | . | / | / | / | / | /
Cc1c(C(=O)NCc2ccccc2C(F)(F)F)sc(=O)n1Cc1ccc2ccccc2c1 | . | / | / | / | / | / | / | /
CCn1c(SCC(=O)N/N=C/C=C\c2ccco2)nc2ccccc21 | . | . | . | 47 | . | . | . | .
Cc1ccc(S(=O)(=O)N2CCCCC2)cc1C(=O)NCCc1ccccc1 | . | . | . | . | . | . | / | /
CCCc1cc(=O)oc2c3c(c4c(c12)OC(C)(C)C=C4)OC(C)C(C)C3O (configuration not stated) | . | . | . | 53 | . | . | 47 | . | Apaf1 inh interf=.
CC(=O)Nc1cc(-c2ccc(C(=O)NC3CC3)cc2)cn2c(-c3ccc(F)c(Cl)c3)cnc12 | . | / | / | / | / | / | / | /
COc1ccc(S(=O)(=O)N2CCCCCC2)cc1C(=O)N(C)Cc1c(F)cccc1Cl | . | . | / | 43 | . | / | . | .
COc1ccccc1NC(=S)NCc1cccnc1 | . | . | . | . | . | . | / | /
